Test results: ChEMBL document CHEMBL1143907, “Synthesis, nicotinic acetylcholine receptor binding, and pharmacological properties of 3'-(substituted phenyl)deschloroepibatidine analogs” (Bioorg Med Chem, 2008)

Columns and labels:
[1] = target: Neuronal acetylcholine receptor; alpha4/beta2 (Rattus norvegicus, UniProt P09483+P12390); assay: Displacement of [3H]epibatidine from alpha-4-beta-2 nAChR in rat cerebral cortex; assay type: tissue-based
[2] = target: Neuronal acetylcholine receptor subunit alpha-7 (Rattus norvegicus, UniProt Q05941); assay: Displacement of [125I]iodoMLA from alpha-7 nAChR in rat cerebral cortex; assay type: tissue-based
Mus musculus [3] = assay: Antinociceptive activity in acute pain mouse model at 10 mg/kg, sc by tail flick method; assay type: functional; details: route subcutaneous
How it was run: (§1)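 Mice, tail-flick assay: heat lamp aimed at the tail, with latency to flick recorded. Each mouse's baseline (2–4 s) was taken before treatment, and test latency was taken after sc dosing. Response was expressed as %MPE = [(test−control)/(maximum latency−control)×100]. ED50 values are reported with confidence limits, or as percent effect at the individual dose.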

Mus musculus [4] = assay: Inhibition of nicotine-induced antinociception in acute pain mouse model at 10 ug/kg, sc by tail flick method; assay type: functional; parameters: scale not given: the % may be the effect or the level left
Mus musculus [5] = assay: Antinociceptive activity in acute pain mouse model at 10 mg/kg, sc by hot plate method; assay type: functional; details: route subcutaneous
How it was run: (§2)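 Mice were placed in a 10-cm glass cylinder on a hot plate held at 55.0 °C. Two control latencies, at least 10 min apart, were taken per mouse (normal 8–12 s). The endpoint was a jump or paw lick, and animals were tested 5 min after sc injection. Response was expressed as %MPE from test, control and maximum latencies. ED50 values are given with confidence limits, or as percent effect at a dose.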

Mus musculus [6] = assay: Inhibition of nicotine-induced antinociception in acute pain mouse model at 10 ug/kg, sc by hot plate method; assay type: functional; parameters: scale not given: the % may be the effect or the level left
Mus musculus [7] = assay: […] in mouse assessed as inhibition of nicotin induced hypothermia at 10 mg/kg, sc; assay type: functional; parameters: scale not given: the % may be the effect or the level left; details: route subcutaneous
Mus musculus [8] = assay: Effect on rectal temperature in mouse at 1000 […], sc; assay type: functional; details: route subcutaneous
How it was run: (§3)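 Rectal temperature was read with a thermistor probe inserted 24 mm, just before and at several times after sc saline or analog. The pre/post difference was calculated per mouse. Laboratory ambient temperature was 21–24 °C.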

Mus musculus [9] = assay: Effect on locomotor activity in sc dosed mouse assessed as spontaneous activity; assay type: functional
How it was run: (§4)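 Mice were placed in individual photocell activity cages 5 min after sc saline (0.9%) or analog. Photobeam interruptions (two banks of eight cells) were counted over the next 10 min. Data are the number of interruptions, and ED50 is reported with confidence limits or as percent effect at a dose.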

Mus musculus [10] = assay: Inhibition of nicotine-induced antinociception in sc dosed acute pain mouse model by tail flick method; assay type: functional
Mus musculus [11] = assay: Effect on rectal temperature in mouse at 100 […], sc; assay type: functional; details: route subcutaneous; how it was run: as §3
Mus musculus [12] = assay: Inhibition of nicotine-induced antinociception in sc dosed acute pain mouse model by hot plate method; assay type: functional
Mus musculus [13] = assay: Effect on rectal temperature in mouse at 10 mg/kg, sc; assay type: functional; details: route subcutaneous; how it was run: as §3
Mus musculus [14] = assay: Antinociceptive activity in acute pain mouse model at 20 mg/kg, sc by tail flick method; assay type: functional; details: route subcutaneous; how it was run: as §1
Mus musculus [15] = assay: Antinociceptive activity in acute pain mouse model at 20 mg/kg, sc by hot plate method; assay type: functional; details: route subcutaneous; how it was run: as §2
Mus musculus [16] = assay: Effect on rectal temperature in mouse at 2000 […], sc; assay type: functional; details: route subcutaneous; how it was run: as §3
Mus musculus [17] = assay: Agonist activity in sc dosed mouse assessed as induction of hypothermia
Mus musculus [18] = assay: Effect on rectal temperature in mouse at 5000 […], sc; assay type: functional; details: route subcutaneous; how it was run: as §3
Mus musculus [19] = assay: Antinociceptive activity in acute pain mouse model at 15 mg/kg, sc by hot plate method; assay type: functional; details: route subcutaneous; how it was run: as §2
Mus musculus [20] = assay: Antinociceptive activity in sc dosed acute pain mouse model by tail flick method; assay type: functional; how it was run: as §1
Mus musculus [21] = assay: Antinociceptive activity in sc dosed in acute pain mouse model by hot plate method; assay type: functional; how it was run: as §2
Mus musculus [22] = assay: Inhibition of nicotine-induced antinociception in acute pain mouse model at 100 ug/kg, sc by hot plate method; assay type: functional; parameters: scale not given: the % may be the effect or the level left
Mus musculus [23] = assay: Effect on locomotor activity in mouse assessed as spontaneous activity at 10 mg/kg, sc; assay type: functional; details: route subcutaneous; how it was run: as §4
Mus musculus [24] = assay: Inhibition of nicotine-induced antinociception in acute pain mouse model at 1000 ug/kg, sc by hot plate method; assay type: functional; parameters: scale not given: the % may be the effect or the level left
Mus musculus [25] = assay: Effect on rectal temperature in mouse at 10000 µg/kg, sc; details: route subcutaneous
Mus musculus [26] = assay: Inhibition of nicotine-induced antinociception in acute pain mouse model at 2000 ug/kg, sc by hot plate method; assay type: functional; parameters: scale not given: the % may be the effect or the level left
Mus musculus [27] = assay: Effect on rectal temperature in mouse at 20 mg/kg, sc; assay type: functional; details: route subcutaneous; how it was run: as §3
Mus musculus [28] = assay: […] in mouse assessed as inhibition of nicotin induced hypothermia at 20 mg/kg, sc; assay type: functional; parameters: scale not given: the % may be the effect or the level left; details: route subcutaneous
[29] = target: Neuronal acetylcholine receptor subunit alpha-7 (Rattus norvegicus) (UniProt Q05941); assay: Displacement of [125I]iodoMLA from alpha-7 nAChR in rat cerebral cortex at 50 nM; assay type: tissue-based
Mus musculus [30] = assay: Effect on rectal temperature in mouse at 500 […], sc; assay type: functional; details: route subcutaneous; how it was run: as §3

Neuronal acetylcholine receptor; alpha4/beta2, sequence (P09483 whole entry): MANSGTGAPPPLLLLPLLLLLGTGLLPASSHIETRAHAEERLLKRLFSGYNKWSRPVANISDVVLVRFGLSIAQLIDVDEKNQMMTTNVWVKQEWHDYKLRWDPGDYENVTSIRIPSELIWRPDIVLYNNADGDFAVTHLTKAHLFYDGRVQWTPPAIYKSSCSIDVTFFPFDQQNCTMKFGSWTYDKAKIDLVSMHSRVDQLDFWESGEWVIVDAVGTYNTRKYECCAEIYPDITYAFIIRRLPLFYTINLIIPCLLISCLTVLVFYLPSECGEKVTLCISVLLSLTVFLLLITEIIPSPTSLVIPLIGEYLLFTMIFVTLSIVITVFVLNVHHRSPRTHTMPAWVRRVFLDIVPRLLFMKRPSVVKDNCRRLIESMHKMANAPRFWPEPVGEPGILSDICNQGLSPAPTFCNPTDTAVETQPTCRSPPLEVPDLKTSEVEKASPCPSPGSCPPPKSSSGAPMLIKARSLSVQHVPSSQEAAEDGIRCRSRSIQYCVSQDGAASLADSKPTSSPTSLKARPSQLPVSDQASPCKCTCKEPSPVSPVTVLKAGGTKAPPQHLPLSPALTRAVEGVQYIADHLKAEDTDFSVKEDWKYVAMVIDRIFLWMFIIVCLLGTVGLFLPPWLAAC
Neuronal acetylcholine receptor; alpha4/beta2, sequence (P12390 whole entry): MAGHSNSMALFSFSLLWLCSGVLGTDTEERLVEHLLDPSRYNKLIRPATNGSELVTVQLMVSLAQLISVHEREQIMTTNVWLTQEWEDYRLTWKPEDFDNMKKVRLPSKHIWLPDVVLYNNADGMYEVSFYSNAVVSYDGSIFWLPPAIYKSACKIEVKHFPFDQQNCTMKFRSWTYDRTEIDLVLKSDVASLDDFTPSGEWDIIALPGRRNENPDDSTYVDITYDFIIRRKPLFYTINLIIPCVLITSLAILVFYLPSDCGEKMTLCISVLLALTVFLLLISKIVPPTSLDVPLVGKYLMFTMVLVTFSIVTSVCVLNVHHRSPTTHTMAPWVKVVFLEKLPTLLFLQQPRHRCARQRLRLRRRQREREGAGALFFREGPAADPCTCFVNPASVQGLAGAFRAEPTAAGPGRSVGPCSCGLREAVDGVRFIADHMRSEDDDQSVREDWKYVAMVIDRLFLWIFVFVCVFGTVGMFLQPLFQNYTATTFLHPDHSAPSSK
Neuronal acetylcholine receptor subunit alpha-7, sequence (Q05941 whole entry): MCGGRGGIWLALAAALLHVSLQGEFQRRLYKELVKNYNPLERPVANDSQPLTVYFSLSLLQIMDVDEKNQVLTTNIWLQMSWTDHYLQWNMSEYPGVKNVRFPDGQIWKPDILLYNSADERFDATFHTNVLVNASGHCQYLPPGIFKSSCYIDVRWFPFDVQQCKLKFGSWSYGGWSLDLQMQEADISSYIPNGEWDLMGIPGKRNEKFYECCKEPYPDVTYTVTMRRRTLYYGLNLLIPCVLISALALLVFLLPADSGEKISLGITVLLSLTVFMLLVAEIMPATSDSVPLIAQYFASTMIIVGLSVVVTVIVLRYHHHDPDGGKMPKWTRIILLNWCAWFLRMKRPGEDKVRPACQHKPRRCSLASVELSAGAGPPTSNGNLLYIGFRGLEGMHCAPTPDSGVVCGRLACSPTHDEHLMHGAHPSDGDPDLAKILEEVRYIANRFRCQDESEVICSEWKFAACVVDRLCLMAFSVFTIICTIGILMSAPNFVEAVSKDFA
Neuronal acetylcholine receptor subunit alpha-7 (Rattus norvegicus), sequence (Q05941 whole entry): as above

Row | Compound | Ki [1] [nM] | Ki [2] [nM] | Activity (Mus musculus [3]) [%] | Activity (Mus musculus [5]) [%] | Activity (Mus musculus [8]) [%] | ED50 (Mus musculus [9]) [µg/kg] | AD50 (Mus musculus [10]) [µg/kg] | AD50 (Mus musculus [12]) [µg/kg] | ED50 (Mus musculus [17]) [µg/kg] | further results
1 | Clc1ccc(-c2cncc(C3CC4CCC3N4)c2)cc1 (configuration not stated) | 0.21 | > 2000 | 1 | 11 | 5 | 10500 |  |  |  | Activity (Mus musculus [4]): 0%; Activity (Mus musculus [6]): 0%; Activity (Mus musculus [7]): 2%
2 | Cl.Fc1ccc(-c2cc(C3CC4CCC3N4)cnc2F)cc1 (racemic) | 0.029 |  |  | 15 |  |  | 0.5 | 230 |  | Activity (Mus musculus [11]): 0%
3 | Cl.Cl.Fc1cccc(-c2cncc(C3CC4CCC3N4)c2)c1 (racemic) | 0.2 | > 2000 | 2 | 8 |  | 5000 | 3.1 | 3000 |  | Activity (Mus musculus [7]): 0%; Activity (Mus musculus [13]): 0%
4 | Cl.Cl.O=[N+]([O-])c1cccc(-c2cncc(C3CC4CCC3N4)c2)c1 (racemic) | 0.17 | > 2000 |  |  |  | 2500 |  |  | 37600 | Activity (Mus musculus [14]): 5%; Activity (Mus musculus [15]): 21%; Activity (Mus musculus [16]): 0%
5 | Cl.Nc1ccc(-c2cc(C3CC4CCC3N4)cnc2F)cc1 (racemic) | 0.095 |  |  | 10 |  |  | 5 | 1800 |  | Activity (Mus musculus [18]): 0%
6 | COc1cccc(-c2cncc(C3CC4CCC3N4)c2)c1.Cl.Cl (racemic) |  | > 2000 | 1 | 20 |  | 2900 |  |  |  | Activity (Mus musculus [4]): 0%; Activity (Mus musculus [6]): 0%; Activity (Mus musculus [7]): 0%; Activity (Mus musculus [13]): 0%
7 | Cl.Fc1ncc(C2CC3CCC2N3)cc1-c1ccccc1 (racemic) |  | > 2000 |  |  |  |  | 500 | 1200 |  | Activity (Mus musculus [19]): 4%
8 | Cl.Nc1cccc(-c2cncc(C3CC4CCC3N4)c2)c1 (racemic) | 1.16 | > 2000 |  |  |  | 1500 |  |  | 3800 | ED50 (Mus musculus [20]): 6 µg/kg; ED50 (Mus musculus [21]): 650 µg/kg
9 | CN1CCC[C@@H]1c1cccnc1 [R-NICOTINE] |  |  |  |  |  | 500 |  |  | 1000 | ED50 (Mus musculus [20]): 1300 µg/kg; ED50 (Mus musculus [21]): 650 µg/kg
10 | Fc1ccc(-c2cncc(C3CC4CCC3N4)c2)cc1 (configuration not stated) | 0.15 | > 2000 | 3 | 13 | 0 | 3000 | 13 |  |  | Activity (Mus musculus [22]): 10%; Activity (Mus musculus [7]): -1.6%
11 | Cl.Fc1ncc(C2CC3CCC2N3)cc1-c1cccc(Cl)c1 (racemic) | 0.073 |  |  | 14 | 0 |  | 12 | 450 |  | 
12 | Cl.Fc1ncc(C2CC3CCC2N3)cc1-c1ccc(Cl)cc1 (racemic) | 0.044 |  |  | 7 | 0 |  | 0.3 | 260 |  | Activity (Mus musculus [23]): 5%
13 | Cl.Fc1cccc(-c2cc(C3CC4CCC3N4)cnc2F)c1 (racemic) | 0.087 |  |  |  | 0 |  | 5 |  |  | Activity (Mus musculus [24]): 2%
14 | c1cnc2cc3c(cc2n1)[C@@H]1CNC[C@H]3C1 [VARENICLINE] |  |  | 11 | 10 |  | 2100 | 0.2 | 470 | 2800 | Activity (Mus musculus [25]): 0%
15 | Clc1ccc(C2CC3CCC2N3)cn1 (racemic) [EPIBATIDINE] |  |  |  |  |  | 1 |  |  | 4 | ED50 (Mus musculus [20]): 6 µg/kg; ED50 (Mus musculus [21]): 4 µg/kg
16 | Cl.Nc1cccc(-c2cc(C3CC4CCC3N4)cnc2F)c1 (racemic) |  |  |  | 4 |  |  | 9 | 820 |  | Activity (Mus musculus [18]): 5%
17 | Cl.Nc1ccc(-c2cncc(C3CC4CCC3N4)c2)cc1 (racemic) | 0.34 | > 2000 | 6 | 10 |  |  | 1 |  |  | Activity (Mus musculus [26]): 45%; Activity (Mus musculus [7]): 0%; Activity (Mus musculus [27]): 0%; Activity (Mus musculus [23]): 15%
18 | COc1cccc(-c2cc(C3CC4CCC3N4)cnc2F)c1.Cl (racemic) |  |  |  | 8 |  |  | 8 | 2000 |  | 
19 | Cl.O=[N+]([O-])c1ccc(-c2cc(C3CC4CCC3N4)cnc2F)cc1 (racemic) | 0.009 |  |  | 10 | 0 |  | 3 | 120 | 3500 | 
20 | Cl.Cl.Cl.Clc1cccc(-c2cncc(C3CC4CCC3N4)c2)c1 (racemic) | 0.17 | > 2000 |  |  | 0 | 3800 | 0.01 |  |  | Activity (Mus musculus [14]): 1%; Activity (Mus musculus [15]): 10%; Activity (Mus musculus [24]): 0%; Activity (Mus musculus [28]): 0%
21 | c1cncc(C2CC3CCC2N3)c1 (configuration not stated) [DESCHLOROEPIBATIDINE] |  |  |  |  |  |  |  |  |  | ED50 (Mus musculus [20]): 2 µg/kg
22 | Cl.Cl.O=[N+]([O-])c1ccc(-c2cncc(C3CC4CCC3N4)c2)cc1 (racemic) | 0.34 | > 2000 | 1 | 26 |  | 660 | 47 |  | 2900 | Activity (Mus musculus [22]): 10%; Activity (Mus musculus [11]): 0%
23 | Cl.Cl.c1ccc(-c2cncc(C3CC4CCC3N4)c2)cc1 (racemic) | 0.5 |  | 6 | 30 | 0 | 500 | 300 |  | 1500 | Activity [29]: 7%; Activity (Mus musculus [24]): 10%
24 | Cl.O=[N+]([O-])c1cccc(-c2cc(C3CC4CCC3N4)cnc2F)c1 (racemic) | 0.053 |  |  | 20 |  |  | 0.2 | 130 |  | Activity (Mus musculus [30]): 5%
